Test results from ChEMBL document CHEMBL4177714, “Assessment of a pretomanid analogue library for African trypanosomiasis: Hit-to-lead studies on 6-substituted 2-nitro-6,7-dihydro-5H-imidazo[2,1-b][1,3]thiazine 8-oxides” (Bioorg Med Chem Lett, 2018).
In brackets after ≈: the same amount, converted by molar mass.

Columns and labels:
[1] = Selectivity index, ratio of IC50 for cytotoxicity against mouse L929 cells to IC50 for antitrypanosomal activity against Trypanosoma brucei brucei 427 bloodstream forms; type: toxicity, cell-based; conditions: read-out: Ratio IC50
[2] = Apparent permeability in MDCK2-MDR1 cells at 3 uM incubated over 150 mins at 37 degC by LC-MS/MS method; type: ADME, cell-based, Canis lupus familiaris; conditions: dog, MDCK-MDR1
Summary of the method: (§1)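 MDCK-MDR1 monolayer, apical-to-basolateral transport of compound at 3 μM, run with and without P-gp inhibitor GF120918 (2 μM). Apparent permeability (Papp) recorded; absorption quotient AQ = (Papp+918 − Papp)/Papp+918. Propranolol served as CNS-positive reference.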

Mus musculus = experiment: Time duration during which drug level in brain stays at or above MIC for antitrypanosomal activity against Trypanosoma brucei brucei TREU 667 infected in Webster mouse at 25 mg/kg, po bid; type: ADME, organism-based; conditions: in vivo
[3] = Half life in mouse liver S9 subcellular fraction; type: ADME
Summary of the method: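 Metabolic stability: compounds incubated 1 h with CD-1 mouse liver S9 subcellular fractions; half-life derived.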

[4] = Absorption quotient in MDCK2-MDR1 cells assessed as (Papp + GF120918 - Papp)/(Papp + GF120918) ratio at 3 uM incubated over 150 mins at 37 degC in presence of P-gp inhibitor GF120918 by LC-MS/MS method; type: ADME, cell-based, Canis lupus familiaris; conditions: dog, mdck-mdr1, 2.5 h; summary of the method: as §1
[5] = Selectivity index, ratio of IC50 for cytotoxicity against human MRC5 cells to IC50 for antitrypanosomal activity against Trypanosoma brucei brucei 427 bloodstream forms; type: toxicity, cell-based; conditions: read-out: Ratio IC50
Summary of the method: (§2)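 IC50 for growth inhibition of T. b. brucei 427, with cytotoxicity measured against human lung fibroblasts (MRC-5). Means of two or more independent experiments. Selectivity index is MRC-5 IC50 over T. b. brucei IC50.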

[6] = Ratio of drug level in brain to plasma in CD1 mouse at 78 mg/kg, po after 0.25 to 24 hrs by LC-MS/MS method; type: ADME, organism-based; conditions: read-out: BPR
[7] = tested on: Trypanosoma brucei brucei; experiment: Antitrypanosomal activity against Trypanosoma brucei brucei TREU 667 infected in Swiss Webster mouse assessed as infection cure rate at 25 mg/kg, po qd for 7 days starting 21 days post-infection (reference value: 0%); type: functional
[8] = tested on: Trypanosoma brucei brucei; experiment: Antitrypanosomal activity against Trypanosoma brucei brucei 427 bloodstream forms; type: functional, organism-based; summary of the method: as §2
[9] = tested on: Trypanosoma brucei brucei; experiment: Antitrypanosomal activity against Trypanosoma brucei brucei TREU 667 infected in Swiss Webster mouse assessed as mean relapse time at 10 mg/kg, ip administered as single dose on day 21 post-infection (reference value: 31 days); type: functional
Summary of the method: (§3)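 CNS (stage 2) model: mice infected with T. b. brucei TREU 667. Berenil given as a single i.p. dose of 10 mg/kg on day 4 or on day 21 post-infection. Cure rate and mean relapse time recorded against vehicle-treated controls.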

[10] = tested on: Trypanosoma brucei brucei; experiment: Antitrypanosomal activity against Trypanosoma brucei brucei TREU 667 infected in Swiss Webster mouse assessed as infection cure rate at 10 mg/kg, ip administered as single dose on day 4 post-infection (reference value: 0%); type: functional; summary of the method: as §3
[11] = tested on: Trypanosoma brucei brucei; experiment: Antitrypanosomal activity against Trypanosoma brucei brucei TREU 667 infected in Swiss Webster mouse assessed as infection cure rate at 10 mg/kg, ip administered as single dose on day 21 post-infection (reference value: 0%); type: functional; summary of the method: as §3
[12] = tested on: Trypanosoma brucei brucei; experiment: Antitrypanosomal activity against Trypanosoma brucei brucei TREU 667 infected in Swiss Webster mouse assessed as infection cure rate at 200 mg/kg, po qd for 5 days; type: functional

O=[N+]([O-])c1cn2c(n1)OC[C@@H](OCC#Cc1ccc(-c3ccc(C(F)(F)F)cc3)cn1)C2
selectivity ratio [1]: > 19 | Papp A→B at 2.5 h, 3 µM [2]: 3.5 ×10⁻⁶ cm/s

O=[N+]([O-])c1cn2c(n1)OC[C@@H](Oc1cc(-c3ccc(C(F)(F)F)nc3)ccn1)C2
selectivity ratio [1]: > 3.6

O=C(Nc1ccc2c(c1)B(O)OC2)c1ccc(F)cc1C(F)(F)F
Time (Mus musculus): 12 h

O=[N+]([O-])c1cn2c(n1)OCC(COc1ccc(-c3ccc(OC(F)(F)F)cc3)nc1)C2 (stereo not given)
selectivity ratio [1]: > 12 | Papp A→B at 2.5 h, 3 µM [2]: 7.4 ×10⁻⁶ cm/s

O=[N+]([O-])c1cn2c(n1)OCC(COc1ccc(-c3ccc(C(F)(F)F)cc3)nc1)C2 (stereo not given)
selectivity ratio [1]: > 36 | Papp A→B at 2.5 h, 3 µM [2]: 11.7 ×10⁻⁶ cm/s

CC1(COCc2ccc(OCc3ccccc3)cc2)Cn2cc([N+](=O)[O-])nc2[S+]1[O-] (stereo not given)
t1/2 [3]: 50 min | selectivity ratio [1]: > 77

COc1ccc(-c2ccc(O[C@@H]3COc4nc([N+](=O)[O-])cn4C3)nc2)cn1
selectivity ratio [1]: > 3.7

O=[N+]([O-])c1cn2c(n1)OC[C@@H](OCCCc1ccc(-c3ccc(Oc4ccc(C(F)(F)F)cc4)cc3)cc1)C2
selectivity ratio [1]: > 43

CC1(COCc2ccc(OCc3ccccc3)cc2)Cn2cc([N+](=O)[O-])nc2S1 (stereo not given)
t1/2 [3]: 31 min | selectivity ratio [1]: > 4.5 | Ratio [4]: 0

O=[N+]([O-])c1cn2c(n1)SC(COCc1ccc(OCc3ccccc3)cc1)C2 (stereo not given)
t1/2 [3]: 67 min | selectivity ratio [1]: > 22

O=[N+]([O-])c1cn2c(n1)[S@+]([O-])C[C@@H](OCc1ccc(OC(F)(F)F)cc1)C2
selectivity ratio [1]: > 143

O=[N+]([O-])c1cn2c(n1)[S+]([O-])CC(OCc1ccc(-c3ccc(OC(F)(F)F)cc3)cn1)C2 (stereo not given)
selectivity ratio [5]: > 500

CN1CC(OCc2ccc(OCc3ccccc3)cc2)Cn2nc([N+](=O)[O-])cc21 (stereo not given)
t1/2 [3]: 38 min | selectivity ratio [1]: > 3.3

O=[N+]([O-])c1cn2c(n1)[S+]([O-])CC(OCc1ccc(OC(F)(F)F)cc1)C2 (stereo not given)
selectivity ratio [1]: > 63

O=[N+]([O-])c1cn2c(n1)[S+]([O-])CC(OCc1ccc(OCc3ccccc3)cc1)C2 (stereo not given)
selectivity ratio [1]: > 667

O=[N+]([O-])c1cn2c(n1)S(=O)(=O)CC(OCc1ccc(OC(F)(F)F)cc1)C2 (stereo not given)
selectivity ratio [1]: > 11

O=[N+]([O-])c1cn2c(n1)S(=O)(=O)CC(OCc1ccc(OCc3ccccc3)cc1)C2 (stereo not given)
selectivity ratio [1]: > 303 | Papp A→B at 2.5 h, 3 µM [2]: 3.69 ×10⁻⁶ cm/s

O=[N+]([O-])c1cn2c(n1)OC[C@@H](NCc1ccc(OC(F)(F)F)cc1)C2
selectivity ratio [1]: > 13 | Kp [6]: 2 to 3

CC1(C)OB(O)c2cc(NC(=O)c3ccc(F)cc3C(F)(F)F)ccc21 [ACOZIBOROLE]
Activity [7]: 100% | Time (Mus musculus): 24 h | IC50 [8]: 0.29 µg/mL (≈ 0.79 µM)

CC(=O)NCC(=O)O.CC(=O)NCC(=O)O.N=C(N)c1ccc(/N=N/Nc2ccc(C(=N)N)cc2)cc1 [DIMINAZENE DIACETURATE]
Time [9]: 41 days | Activity [10]: 100% | Activity [11]: 0%

CSc1ccc(OCc2ncc([N+](=O)[O-])n2C)cc1 [FEXINIDAZOLE]
Activity [12]: 88%
